Most compounds without a hit are left out; they make up all but 1.5% or so of the library.
NR2E3 ag-1 = inhibitors of NR2E3-RetCOR corepressor binding, primary screen, NR2E3 agonist project, biochemical, TR-FRET, GST-NR2E3, biotin-RetCOR; hit rate 0.12% among 320,000; inhibition of corepressor binding, % at 4.78 µM; Photoreceptor-specific nuclear receptor (Homo sapiens), Q9Y5X4; AID 2300, 2010; 1536-well;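 active = percent inhibition above the cutoff of mean plus 3 SD of all tested compounds, set per screening campaign, cut at about 20% in these data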;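 note: 0% = DMSO wells and 100% = biotin wells as full block of FRET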
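Material: NR2E3–RetCOR corepressor complex / Amount: 1.35 nM GST-NR2E3 / Medium: Tris pH 7.5 / Compound: single nominal compound dose of 4.8 µM / Incubation: 5 h at 4 °C / Technique: TR-FRET, Eu(K)-anti-GST donor, streptavidin-D2 acceptor, ex 340, em 617/671 nm / Read-out basis: percent loss of FRET ratio relative to control wells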
NR1D1 modulator = modulators of Rev-erb alpha DNA binding, primary screen, biochemical, FITC-DNA, fluorescence polarization, uHTS | activity, % at 10 µM | Nuclear receptor subfamily 1 group D member 1 (Homo sapiens), P20393 | Rev-erbα–FITC-DNA binding, 90 min | hit rate 0.79% among 370,000 | AID 1259318, 2017;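 active = activity above about 14%, limit read from the data; passing the limit was not always enough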;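 note: 0% = DMSO wells with 35 nM protein and 100% = DMSO wells with 750 nM protein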
Target sequence (P20393 whole entry, looked up): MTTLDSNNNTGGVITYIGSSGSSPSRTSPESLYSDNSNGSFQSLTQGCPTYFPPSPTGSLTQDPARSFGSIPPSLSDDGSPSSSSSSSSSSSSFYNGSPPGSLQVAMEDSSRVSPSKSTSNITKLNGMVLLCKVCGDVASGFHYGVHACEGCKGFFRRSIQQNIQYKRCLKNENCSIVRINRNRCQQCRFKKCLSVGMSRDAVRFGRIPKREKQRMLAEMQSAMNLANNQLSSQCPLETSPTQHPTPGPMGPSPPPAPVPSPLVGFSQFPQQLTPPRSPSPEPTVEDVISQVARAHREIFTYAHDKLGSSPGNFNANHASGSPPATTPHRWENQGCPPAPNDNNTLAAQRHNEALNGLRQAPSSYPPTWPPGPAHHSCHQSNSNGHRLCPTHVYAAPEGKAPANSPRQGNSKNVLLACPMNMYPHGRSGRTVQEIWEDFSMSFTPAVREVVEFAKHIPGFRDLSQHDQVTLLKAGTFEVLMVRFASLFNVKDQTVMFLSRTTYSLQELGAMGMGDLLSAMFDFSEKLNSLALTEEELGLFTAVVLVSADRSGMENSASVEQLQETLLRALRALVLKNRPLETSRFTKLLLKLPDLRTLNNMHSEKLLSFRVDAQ
PG9 Ab binder = binders of HIV-1 gp120 antibody PG9, primary screen, biochemical, TR-FRET | AID 624416, 2012 | hit rate 0.43% among 360,000 | inhibition, % at 6.7 µM | HIV-1 gp120 / PG9 antibody interaction | TR-FRET gp120-PG9 antibody binding; in the data active = inhibition above about 8.5%
NR2E3 ag-2 = NR2E3 agonists in two-hybrid cells, primary screen, cell-based, luminescence, CHO-S, Gal4-NCOR/VP16-NR2E3 | luciferase | inhibition of corepressor binding, % at 3.98 µM | Photoreceptor-specific nuclear receptor (Homo sapiens), Q9Y5X4 | hit rate 0.35% among 360,000;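 active = inhibition above the mean of all tested compounds plus 3 SD, cut at about 70% in these data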;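 note: 0% = DMSO with NR2E3 transfected cells and 100% = cells lacking NR2E3 construct; higher means lower luciferase signal from less NR2E3 corepressor binding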
NR2E3 ag confirm = NR2E3 agonist confirmation in cells, cell-based, luminescence, CHO-S two-hybrid; shares compounds with NR2E3 ag-2; CHO-S mammalian two-hybrid NR2E3-NCOR, luciferase luminescence; inhibition, % at 3.98 µM; hit rate 51% among 2,300; AID 624378, 2012;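 active = average inhibition above a cutoff equal to the mean inhibition of all tested compounds plus one SD, cut at about 70% in these data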;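 note: 0% = DMSO in NR2E3 cells and 100% = DMSO in cells lacking NR2E3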
VP16 counter = GAL4-VP16 reporter modulators, confirmation, counter-screen for NR2E3 agonist project, cell-based, luminescence, CHO-S, high throughput. inhibition, % at 3.98 µM. AID 624379, 2012. CHO-S GAL4-VP16 luciferase reporter. hit rate 29% among 2,300. shares compounds with NR2E3 ag-2;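 active = mean inhibition above a cutoff equal to the average over all tested compounds plus one standard deviation, cut at about 70% in these data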;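 note: luciferase from a UAS reporter driven by GAL4-VP16 transactivation; 0% = DMSO with VP16-transfected cells and 100% = DMSO with cells lacking VP16; higher means less reporter light so more repression of VP16 activity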
The depositor's hits bear a star; x = no result shown.

SMILES | NR2E3 ag-1 | NR1D1 modulator | PG9 Ab binder | NR2E3 ag-2 | NR2E3 ag confirm | VP16 counter
Cc1ccc(NC(=O)c2sc3nc(N4CCOCC4)c4c(c3c2N)CC(C)(C)OC4)cc1 | 7.9 | 6.5 | 4.1 | -60.4 | x | x
COC(/C(=N/O)c1ccc(Cl)cc1)c1ccccc1 (stereo not given) | 3.3 | 5.5 | 0.6 | 58.8 | 83.3* | 58.1
CN1C(=O)CSC1=NC12CC3CC(CC(C3)C1)C2 | -4.4 | 11.3 | 2.0 | -30.0 | x | x
COC(=O)Cn1nc(-c2ccccc2)c2cccc(C(F)(F)F)c21 | x | -0.2 | x | x | x | x
Cc1cc(C(=O)OCC(=O)Nc2ccccc2)c(C)o1 | 3.6 | 4.3 | -1.1 | -12.9 | x | x
CCOc1cc(CCNC(=O)c2cc3sccc3n2CC)ccc1OC | x | 4.7 | x | x | x | x
CCOc1ccc(-c2nc(CSCC(=O)NCC3CCCO3)c(C)o2)cc1 (stereo not given) | 0.6 | 3.0 | -0.1 | 104.4* | 92.5* | 87.2*
CNC(=O)[C@@H]1CC=C[C@@H]2CCN(c3ccccc3)C(=O)[C@@H]21 | x | -1.2 | x | x | x | x
COCCNc1nc(NCc2ccccc2F)c2sccc2n1 | x | 10.6 | 2.6 | 14.0 | x | x
Cc1cc(C(=O)OCC(=O)Nc2ccc(F)cc2)c(C)o1 | 1.2 | 4.6 | 0.8 | 73.7* | -13.1 | 11.2
Cc1c(NC(=O)C2CCCN(S(=O)(=O)c3cnc[nH]3)C2)c(=O)n(-c2ccccc2)n1C (stereo not given) | 1.9 | 1.7 | -1.4 | -9.1 | x | x
COc1ccc(C(=O)N(C)[C@H]2C[C@H]3c4[nH]c5cccc(-c6ccccc6)c5c4CCN3C[C@H]2[C@H](C)O)cc1 | x | 9.1 | x | x | x | x
CCn1c(=O)cc(OCC(=O)Nc2ccc(C)cn2)c2ccccc21 | -4.0 | 0.5 | 0.5 | 5.2 | x | x
Cc1ccc2[nH]ccc(=O)c2c1 | -0.8 | 7.6 | 2.3 | -17.6 | x | x
Cc1ccc(NC(=O)c2cc(C)n(-c3ccccc3)c2C)cc1 | -0.8 | 4.8 | -3.7 | 59.0 | 36.7 | -33.5
CC(C)(N[C@@H](Cc1ccccc1)C(=O)NCCc1c[nH]c2ccccc12)C(=O)NC1CCCCC1 | x | -6.0 | x | x | x | x
COc1ccc(CCNc2nc(C)nc3c2oc2ccccc23)cc1OC | 0.9 | -1.2 | -0.2 | 73.1* | 90.2* | 73.1*
COc1cc2c(O)c3c(c(-c4ccc5c(c4)OCO5)c2cc1OC)C(=O)OC3 | 2.1 | -2.5 | -1.8 | 81.7* | 99.4* | 42.6
CC(C)(C)c1ccc(-c2nnc(SCC(=O)c3ccc([N+](=O)[O-])cc3)n2-c2ccc(Cl)cc2)cc1 | x | -1.8 | x | x | x | x
O=C(Nc1cccc(OC(F)(F)F)c1)C1Cc2c(-c3ccc4c(c3)OCO4)ccnc2O1 (stereo not given) | x | -2.6 | -0.8 | 80.8* | 81.8* | 19.4
Cc1ccc(S(=O)(=O)c2ccc([N+](=O)[O-])o2)cc1 | x | 1.1 | -1.1 | 65.9 | 92.2* | 12.8
O=S(=O)(c1ccc2c(c1)OCCO2)N1CCC(n2nnc3cc(C(F)(F)F)ccc32)CC1 | 4.2 | 3.1 | -0.9 | 52.0 | 42.0 | 17.8
COc1ccc(CCn2c(SCC(=O)Nc3cc(C)on3)nc3ccccc3c2=O)cc1OC | -1.7 | -3.1 | 0.2 | -9.2 | x | x
O=Cc1ccc(O)c2ncccc12 | x | x | x | 68.7 | -6.3 | -0.6
COc1cnc(-c2ccccn2)nc1NC(C)C | -1.5 | -3.8 | -1.7 | 67.8 | 38.2 | -23.2
O=C(CSc1nnc(Cc2cccs2)n1-c1ccc(Cl)cc1)Nc1ccc(OCc2ccccc2)cc1 | x | -2.2 | x | x | x | x
COc1ccc(NC(=O)C2Cc3c(-c4ccc5c(c4)OCO5)ccnc3O2)cc1OC (stereo not given) | x | -2.3 | 0.9 | 84.0* | 90.9* | 72.7*
c1ccc(CCSc2nnc(-c3cccnc3)n2Cc2ccccc2)cc1 | x | -3.6 | x | x | x | x
Cc1cc(C(=O)Nc2ccc(Cl)cc2)c(C)n1-c1ccccc1 | 1.4 | -2.1 | 0.3 | 88.5* | 82.1* | 55.2
CCCCCCCCCn1c2c(c(=N)c3c1CCC3)CCC2 | 0.7 | x | x | 101.3* | 98.8* | 91.7*
